Measurements reported in ChEMBL document CHEMBL1143122, “Novel analogs of D-e-MAPP and B13. Part 1: synthesis and evaluation as potential anticancer agents” (Bioorg Med Chem, 2008).

What was measured:
HT-29 = assay: Antiproliferative activity against human HT29 cells after 48 hrs; format: functional; details: HT-29, 48 h
Outline: (§1)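 NCI 60-cell screen. Cells were grown in RPMI 1640 with 5% FBS and 2 mM L-glutamine, then plated at 5,000–40,000 cells/well according to doubling time and preincubated for 24 h at 37 °C in 5% CO2. Compounds were dissolved in DMSO at 400× the top final concentration and tested at five 10-fold dilutions from 10−4 to 10−8 M for 48 h. Growth was read spectrophotometrically; GI50 is 50% net protein reduction.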

UACC-62 = assay: Antiproliferative activity against human UACC62 cells after 48 hrs; format: functional; details: UACC-62, 48 h
Outline: (§2)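 NCI 60-cell-line screen. Lines grown in RPMI 1640 with 5% fetal bovine serum and 2 mM L-glutamine, plated at 5,000–40,000 cells/well according to doubling time, left 24 h at 37 °C in 5% CO2. Drug stocks in DMSO at 400-fold the top final concentration. Five 10-fold dilutions, 10−4 to 10−8 M, incubated 48 h. Growth read spectrophotometrically as net protein; GI50 taken as 50% reduction.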

T47D = assay: Antiproliferative activity against human T47D cells after 48 hrs; format: functional; outline: as §2
K562 = assay: Antiproliferative activity against human K562 cells after 48 hrs; format: functional; details: K562, 48 h; outline: as §1
BT-549 = assay: Antiproliferative activity against human BT549 cells after 48 hrs; format: functional; details: BT-549, 48 h; outline: as §1
SW-620 = assay: Antiproliferative activity against human SW620 cells after 48 hrs; format: functional; details: SW-620, 48 h; outline: as §2
TK-10 = assay: Antiproliferative activity against human TK10 cells after 48 hrs; format: functional; details: TK-10, 48 h; outline: as §2
MDA-MB-231 = assay: Antiproliferative activity against human MDA-MB-231 cells after 48 hrs; format: functional; details: MDA-MB-231, 48 h; outline: as §1
SF-295 = assay: Antiproliferative activity against human SF295 cells after 48 hrs; format: functional; details: SF-295, 48 h; outline: as §1
Hs-578T = assay: Antiproliferative activity against human HS578T cells after 48 hrs; format: functional; outline: as §1
NCI-H322M = assay: Antiproliferative activity against human NCI-H322M cells after 48 hrs; format: functional; outline: as §1
786-0 = assay: Antiproliferative activity against human 786-0 cells after 48 hrs; format: functional; details: 786-0, 48 h; outline: as §1
KM12 = assay: Antiproliferative activity against human KM12 cells after 48 hrs; format: functional; details: Homo sapiens, KM12, 48 h; outline: as §1
CAKI-1 = assay: Antiproliferative activity against human CAKI1 cells after 48 hrs; format: functional; details: CAKI-1, 48 h; outline: as §1
UACC-257 = assay: Antiproliferative activity against human UACC257 cells after 48 hrs; format: functional; details: UACC-257, 48 h; outline: as §2
SNB-75 = assay: Antiproliferative activity against human SNB75 cells after 48 hrs; format: functional; details: SNB-75, 48 h; outline: as §1
HOP-62 = assay: Antiproliferative activity against human HOP62 cells after 48 hrs; format: functional; details: HOP-62, 48 h; outline: as §1
SK-MEL-28 = assay: Antiproliferative activity against human SKMEL28 cells after 48 hrs; format: functional; details: SK-MEL-28, 48 h; outline: as §1
SK-MEL-5 = assay: Antiproliferative activity against human SKMEL5 cells after 48 hrs; format: functional; details: SK-MEL-5, 48 h, read-out: Log LC50 (the source's name) (converted); outline: as §1
A498 = assay: Antiproliferative activity against human A498 cells after 48 hrs; format: functional; details: A498, 48 h; outline: as §1
HOP-92 = assay: Antiproliferative activity against human HOP92 cells after 48 hrs; format: functional; details: HOP-92, 48 h; outline: as §1
RPMI-8226 = assay: Antiproliferative activity against human RPMI8226 cells after 48 hrs; format: functional; details: RPMI-8226, 48 h; outline: as §1
SK-MEL-2 = assay: Antiproliferative activity against human SKMEL2 cells after 48 hrs; format: functional; details: SK-MEL-2, 48 h; outline: as §1
[1] = Antiproliferative activity against human […] cells after 48 hrs; format: functional; outline: as §1
DU-145 = assay: Antiproliferative activity against human DU145 cells after 48 hrs; format: functional; details: DU-145, 48 h; outline: as §1
MOLT-4 = assay: Antiproliferative activity against human MOLT4 cells after 48 hrs; format: functional; details: MOLT-4, 48 h; outline: as §1
NCI-H522 = assay: Antiproliferative activity against human NCI-H522 cells after 48 hrs; format: functional; details: NCI-H522, 48 h; outline: as §1
Malme-3M = assay: Antiproliferative activity against human MALME3M cells after 48 hrs; format: functional; outline: as §1
MCF7 = assay: Drug level in human MCF7 cells at 10 uM per 10^6 cells after 0.5 hrs; format: ADME, cell-based; details: mcf7, 0.5 h
Outline: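 MCF7 cells kept in RPMI 1640 with 10% fetal calf serum at 37 °C, 5% CO2, then treated with 10 μM analog. Intracellular analog measured over time by HPLC-MS in positive-ion MRM mode. Quantified against calibration curves made by spiking an artificial matrix with standards plus internal standard, using analyte/IS peak-area ratios and linear regression. Reported as pmol per 1×10^6 cells.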

[2] = read-out: Log LC50 (the source's name) (converted)

In the case of `CCCCCCCCCCCCCCN[C@H](C)[C@@H](O)c1ccccc1.Cl`, the GI50 (HT-29) is reported as 1.78 µM, the LC50 (HT-29) is reported as 5.75 µM and the TGI (HT-29; read-out: Log TGI (converted)) is reported as 3.24 µM. It also gave a GI50 (UACC-62) of 1.82 µM, an LC50 (UACC-62) of 6.61 µM and a TGI (UACC-62; read-out: Log TGI (converted)) of 3.47 µM. It also gave a GI50 (T47D) of 2.29 µM, a CC50 (T47D; [2]) of 7.76 µM and a TGI (T47D; read-out: Log TGI (converted)) of 4.17 µM. The GI50 (K562) was 1.41 µM, the LC50 (K562) was 5.62 µM and the TGI (K562; read-out: Log TGI (converted)) was 2.82 µM. It also gave a GI50 (BT-549) of 1.12 µM, an LC50 (BT-549) of 5.01 µM and a TGI (BT-549; read-out: Log TGI (converted)) of 2.4 µM. The GI50 (SW-620) was 2.14 µM, the LC50 (concentration killing 50% of cells) (SW-620) was 7.94 µM and the TGI (SW-620; read-out: Log TGI (converted)) was 4.17 µM. The GI50 (TK-10) was 1.86 µM, the CC50 (TK-10; [2]) was 5.75 µM and the TGI (TK-10; read-out: Log TGI (converted)) was 3.31 µM. The GI50 (MDA-MB-231) was 1.74 µM, the LC50 (50% lethal concentration) (MDA-MB-231) was 6.46 µM and the TGI (MDA-MB-231; read-out: Log TGI (converted)) was 3.39 µM. The GI50 (SF-295) was 1.82 µM, the LC50 (SF-295) was 6.17 µM and the TGI (SF-295; read-out: Log TGI (converted)) was 3.39 µM. The GI50 (Hs-578T) was 2.51 µM, the LC50 (Hs-578T) was 46.8 µM and the TGI (Hs-578T; read-out: Log TGI (converted)) was 5.5 µM. The GI50 (NCI-H322M) was 1.91 µM, the CC50 (NCI-H322M; [2]) was 5.89 µM and the TGI (NCI-H322M; read-out: Log TGI (converted)) was 3.31 µM. It also gave a GI50 (786-0) of 1.74 µM, a CC50 (786-0; [2]) of 5.75 µM and a TGI (786-0; read-out: Log TGI (converted)) of 3.16 µM. The GI50 (KM12) was 1.82 µM, the CC50 (KM12; [2]) was 5.62 µM and the TGI (KM12; read-out: Log TGI (converted)) was 3.16 µM. For the same compound, the GI50 (CAKI-1) was 1.95 µM, the CC50 (CAKI-1; [2]) was 5.75 µM and the TGI (CAKI-1; read-out: Log TGI (converted)) was 3.39 µM. It also gave a GI50 (UACC-257) of 1.66 µM, a CC50 (UACC-257; [2]) of 6.46 µM and a TGI (UACC-257; read-out: Log TGI (converted)) of 3.31 µM. It also gave a GI50 (SNB-75) of 2.09 µM, a CC50 (SNB-75; [2]) of 7.08 µM and a TGI (SNB-75; read-out: Log TGI (converted)) of 3.89 µM. For the same compound, the GI50 (HOP-62) was 1.86 µM, the CC50 (HOP-62; [2]) was 5.89 µM and the TGI (HOP-62; read-out: Log TGI (converted)) was 3.31 µM. For the same compound, the GI50 (SK-MEL-28) was 1.86 µM, the LC50 (SK-MEL-28) was 5.75 µM and the TGI (SK-MEL-28; read-out: Log TGI (converted)) was 3.24 µM. It also gave a CC50 (SK-MEL-5) of 100 µM, a GI50 (A498) of 3.16 µM and a CC50 (A498; [2]) of 74.1 µM. For the same compound, the TGI (A498; read-out: Log TGI (converted)) was 6.46 µM, the GI50 (HOP-92) was 1.55 µM and the LC50 (HOP-92) was 5.89 µM. It also gave a TGI (HOP-92; read-out: Log TGI (converted)) of 3.02 µM, a GI50 (RPMI-8226) of 3.39 µM and a CC50 (RPMI-8226; [2]) of 7.24 µM. It also gave a TGI (RPMI-8226; read-out: Log TGI (converted)) of 3.63 µM, a GI50 (SK-MEL-2) of 2 µM and an LC50 (SK-MEL-2) of 8.13 µM. It also gave a TGI (SK-MEL-2; read-out: Log TGI (converted)) of 3.98 µM, a GI50 [1] of 1.62 µM and an LC50 [1] of 6.03 µM. For the same compound, the TGI ([1]; read-out: Log TGI (converted)) was 3.09 µM, the GI50 (DU-145) was 1.48 µM and the CC50 (DU-145; [2]) was 5.25 µM. The TGI (DU-145; read-out: Log TGI (converted)) was 2.82 µM, the GI50 (MOLT-4) was 0.871 µM and the LC50 (MOLT-4) was 4.9 µM. For the same compound, the TGI (MOLT-4; read-out: Log TGI (converted)) was 2.19 µM, the GI50 (NCI-H522) was 1.91 µM and the CC50 (NCI-H522; [2]) was 6.61 µM. The TGI (NCI-H522; read-out: Log TGI (converted)) was 3.55 µM, the GI50 (Malme-3M) was 1.95 µM and the LC50 (Malme-3M) was 6.03 µM. The TGI (Malme-3M; read-out: Log TGI (converted)) was 3.39 µM and the Drug uptake (MCF7) was 3600 pmol.
